Legend:
[1] = system: Liver microsomes; assay: Antioxidant activity in Wistar rat liver microsomes assessed as inhibition of lipid peroxidation after 1 hr by thiobarbiturate color reaction; assay type: functional, Microsome
Method in brief: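 Wistar rat liver microsomes in 50 mM Tris-HCl, 100 mM KCl, 0.1 mM EDTA, pH 7.4 (0.625 mg protein/mL). Compound (0–100 μM in DMSO, as added) incubated with tert-butylhydroperoxide (10 mM stock) at 37 °C for 1 h. TBA/TCA added, heated 90 °C 15 min, centrifuged, read at 535 nm. IC50 is 50% inhibition of colour; triplicates in three experiments.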

[2] = system: Radical scavenging activity; assay: Antioxidant activity assessed as DPPH radical scavenging activity for 10 mins; assay type: functional
Method in brief: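 Test compound in DMSO/MeOH 1:9 (0–20.0 mM, solution added) mixed 1:1 by volume with 0.1 mM DPPH in the same solvent; absorbance change followed at 540 nm over 10 min. IC50 is the concentration giving 50% absorbance reduction; three measurements in three independent experiments, mean with standard deviation.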

[3] = Cytotoxicity against MDCK cells after 2 hrs by MTT assay; assay type: cell-based, Canis lupus familiaris; conditions: dog
Method in brief: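 MDCK cells seeded at 1.5×10^4 per well in DMEM/10% FCS for 4–5 h, washed, exposed to compound in Opti-MEM I with 0.2% DMSO for 2 h. Then washed and kept in DMEM with 0.2% BSA for 24 h at 37 °C, 5% CO2. Viability by MTT reduction; CC50 relative to untreated wells.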

[4] = system: Influenza A virus; assay: Antiviral activity against Influenza A virus (A/PR8/34(H1N1)) infected in MDCK cells assessed as inhibition of plaque formation; assay type: functional, organism-based; conditions: A/Puerto Rico/8/1934(H1N1)
Method in brief: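 Compound premixed with virus in Opti-MEM I with 0.2% DMSO for 30 min at room temperature. The mixture was applied to confluent MDCK monolayers (MOI 2.5×10^-4) for 1 h at room temperature, then washed. Cells were overlaid with agar medium containing trypsin and 0.2% BSA for about 2 days at 37 °C, then fixed with glutaraldehyde and stained with methylene blue. EC50 is the concentration cutting plaque number 50% versus untreated.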

[5] = Selectivity index, ratio of CC50 for MDCK cells to EC50 for Influenza A virus (A/PR8/34(H1N1)); assay type: toxicity, cell-based; conditions: dog, read-out: Ratio CC50/EC50

| SMILES | IC50 [1] [µM] | IC50 [2] [mM] | CC50 at 2 h [3] [µM] | EC50 [4] [µM] | selectivity ratio [5] |
| --- | --- | --- | --- | --- | --- |
| CCCCCCCCCCCC(=O)OCC1Oc2ccc([C@H]3Oc4cc(O)cc(O)c4C(=O)[C@@H]3O)cc2OC1c1ccc(O)c(OC)c1 (stereo partly drawn) | 50.5 | 2.8 | 120 | 3 | 40 |
| CCCCCCCCCCCC(=O)Oc1cc(O)c2c(c1)O[C@H](c1ccc3c(c1)OC(c1ccc(O)c(OC)c1)C(CO)O3)[C@@H](O)C2=O (stereo partly drawn) | 44.7 | 3 | > 560 | 6 | > 93.3 |
| CCCCCCCC(=O)OCC1Oc2ccc([C@H]3Oc4cc(O)cc(O)c4C(=O)[C@@H]3O)cc2OC1c1ccc(O)c(OC)c1 (stereo partly drawn) | 61.1 | 3.2 | 30 |  |  |
| CCCC(=O)OCC1Oc2ccc([C@H]3Oc4cc(O)cc(O)c4C(=O)[C@@H]3O)cc2OC1c1ccc(O)c(OC)c1 (stereo partly drawn) | 91.7 | 3.4 | 300 | 24 | 12.5 |
| CCCCCCCC(=O)Oc1cc(O)c2c(c1)O[C@H](c1ccc3c(c1)OC(c1ccc(O)c(OC)c1)C(CO)O3)[C@@H](O)C2=O (stereo partly drawn) | 117 | 4 | 240 | 6 | 40 |
| CCCCCCCCCCCCCCCC(=O)OCC1Oc2ccc([C@H]3Oc4cc(O)cc(O)c4C(=O)[C@@H]3O)cc2OC1c1ccc(O)c(OC)c1 (stereo partly drawn) | 51.9 | 3.2 | > 480 | 3 | > 160 |
| COc1cc(C2Oc3cc([C@H]4Oc5cc(O)cc(O)c5C(=O)[C@@H]4O)ccc3OC2CO)ccc1O (stereo partly drawn) [SILIBININ] | 58.1 | 2.1 | > 800 |  |  |
| CCCCCCCCCCCCCCCC(=O)Oc1cc(O)c2c(c1)O[C@H](c1ccc3c(c1)OC(c1ccc(O)c(OC)c1)C(CO)O3)[C@@H](O)C2=O (stereo partly drawn) | 28.9 | 3.6 |  |  |  |
| CCCC(=O)Oc1cc(O)c2c(c1)O[C@H](c1ccc3c(c1)OC(c1ccc(O)c(OC)c1)C(CO)O3)[C@@H](O)C2=O (stereo partly drawn) | 101 | 2.3 | 300 | 14 | 21.4 |
